# From ChEMBL document CHEMBL5678799 (Biochem J, 2009)
# Active and inactive are the calls of the source. The calls are words filed in the database; no cut-off is given here.
# Legend:
# [1] = target: Homeodomain-interacting protein kinase 2 (Homo sapiens) (UniProt Q9H2X6); experiment: Inhibition of recombinant human N-terminal GST-tagged HIPK2 (165 to 564 residues) expressed in Escherichia coli assessed as remaining activity at 10 uM using MBP as substrate incubated for 30 mins in presence of [gamma-33P]ATP by filter binding method relative to control
# Sequence of Homeodomain-interacting protein kinase 2 (Homo sapiens) (Q9H2X6 whole entry, looked up, the tested form may be a part): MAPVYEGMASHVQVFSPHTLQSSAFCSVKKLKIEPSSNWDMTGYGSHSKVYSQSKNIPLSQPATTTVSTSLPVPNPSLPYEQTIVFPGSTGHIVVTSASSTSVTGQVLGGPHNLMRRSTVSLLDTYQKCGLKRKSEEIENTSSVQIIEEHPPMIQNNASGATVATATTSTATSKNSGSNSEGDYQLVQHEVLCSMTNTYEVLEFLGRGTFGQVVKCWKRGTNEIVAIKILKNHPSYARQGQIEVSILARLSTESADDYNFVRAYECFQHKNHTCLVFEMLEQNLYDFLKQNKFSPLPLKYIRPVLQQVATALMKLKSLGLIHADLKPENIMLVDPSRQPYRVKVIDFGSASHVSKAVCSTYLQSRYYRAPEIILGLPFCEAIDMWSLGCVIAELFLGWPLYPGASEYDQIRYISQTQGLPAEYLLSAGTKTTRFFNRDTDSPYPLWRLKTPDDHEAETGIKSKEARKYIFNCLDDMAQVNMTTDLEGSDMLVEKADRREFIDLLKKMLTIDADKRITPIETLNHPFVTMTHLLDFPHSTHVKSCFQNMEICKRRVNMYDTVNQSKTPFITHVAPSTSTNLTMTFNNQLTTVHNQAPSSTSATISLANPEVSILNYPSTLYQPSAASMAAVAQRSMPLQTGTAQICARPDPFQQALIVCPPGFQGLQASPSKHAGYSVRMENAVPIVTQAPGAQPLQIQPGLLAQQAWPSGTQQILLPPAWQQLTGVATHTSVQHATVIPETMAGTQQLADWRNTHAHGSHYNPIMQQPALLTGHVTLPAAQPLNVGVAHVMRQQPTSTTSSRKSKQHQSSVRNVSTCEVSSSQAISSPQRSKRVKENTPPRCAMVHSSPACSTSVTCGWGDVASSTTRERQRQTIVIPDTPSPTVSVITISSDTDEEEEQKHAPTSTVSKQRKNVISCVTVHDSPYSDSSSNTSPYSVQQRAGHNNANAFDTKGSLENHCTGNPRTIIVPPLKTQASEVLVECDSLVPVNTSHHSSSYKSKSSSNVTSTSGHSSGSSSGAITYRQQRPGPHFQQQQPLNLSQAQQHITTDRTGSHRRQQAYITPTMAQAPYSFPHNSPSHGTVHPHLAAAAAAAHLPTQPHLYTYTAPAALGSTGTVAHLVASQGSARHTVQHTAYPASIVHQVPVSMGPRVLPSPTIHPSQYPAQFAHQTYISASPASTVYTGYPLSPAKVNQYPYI
# Summary of the method: (§1)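 Radiometric kinase panel run robotically at room temperature (21 °C) for 30 min, linear in time and enzyme. […] Activity is expressed as percent of control without compound, from triplicate determinations ± S.D.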
# mTORC1 (Homo sapiens) [2] = target: T1, mTORC1 (Homo sapiens) (UniProt P42345+Q8N122+Q9BVC4); conditions: HEK293, dose 30-1000 nM, time 30.0 min
# T1 sequence (Q8N122 whole entry, looked up, other chains not shown): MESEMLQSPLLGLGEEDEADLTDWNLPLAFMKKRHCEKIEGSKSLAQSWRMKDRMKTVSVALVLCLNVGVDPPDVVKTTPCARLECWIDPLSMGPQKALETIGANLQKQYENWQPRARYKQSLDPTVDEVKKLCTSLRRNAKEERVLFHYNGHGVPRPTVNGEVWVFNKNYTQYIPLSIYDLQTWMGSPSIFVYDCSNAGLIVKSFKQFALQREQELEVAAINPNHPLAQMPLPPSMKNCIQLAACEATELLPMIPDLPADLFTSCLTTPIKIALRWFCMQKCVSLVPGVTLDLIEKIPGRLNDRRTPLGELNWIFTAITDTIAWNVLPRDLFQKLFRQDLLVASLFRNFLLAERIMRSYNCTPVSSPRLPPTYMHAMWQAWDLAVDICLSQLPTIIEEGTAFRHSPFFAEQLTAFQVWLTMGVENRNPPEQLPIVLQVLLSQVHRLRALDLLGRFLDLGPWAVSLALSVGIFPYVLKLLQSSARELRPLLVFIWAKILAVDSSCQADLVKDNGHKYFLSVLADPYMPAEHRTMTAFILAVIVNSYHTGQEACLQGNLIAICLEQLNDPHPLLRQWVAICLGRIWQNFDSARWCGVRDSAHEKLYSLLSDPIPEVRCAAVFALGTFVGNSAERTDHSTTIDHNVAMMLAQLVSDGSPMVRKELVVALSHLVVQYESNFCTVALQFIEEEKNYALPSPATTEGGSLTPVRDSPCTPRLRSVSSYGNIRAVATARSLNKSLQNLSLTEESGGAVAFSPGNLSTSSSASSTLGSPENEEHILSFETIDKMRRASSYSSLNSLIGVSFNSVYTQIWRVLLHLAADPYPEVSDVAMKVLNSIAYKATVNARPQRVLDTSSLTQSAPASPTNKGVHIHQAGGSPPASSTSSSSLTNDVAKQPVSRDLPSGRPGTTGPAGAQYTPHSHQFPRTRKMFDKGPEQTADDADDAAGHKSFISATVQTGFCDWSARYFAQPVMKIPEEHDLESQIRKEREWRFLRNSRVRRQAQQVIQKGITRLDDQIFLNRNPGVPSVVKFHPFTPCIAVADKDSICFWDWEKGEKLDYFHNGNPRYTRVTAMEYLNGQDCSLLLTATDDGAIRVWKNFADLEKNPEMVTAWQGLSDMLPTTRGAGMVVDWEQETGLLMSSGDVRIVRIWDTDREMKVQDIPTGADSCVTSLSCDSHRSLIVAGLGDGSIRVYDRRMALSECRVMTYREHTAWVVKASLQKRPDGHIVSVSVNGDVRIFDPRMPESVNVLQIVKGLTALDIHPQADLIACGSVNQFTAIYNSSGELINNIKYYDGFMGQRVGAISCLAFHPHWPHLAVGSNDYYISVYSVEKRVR
# T1 sequence (Q9BVC4 whole entry, looked up, other chains not shown): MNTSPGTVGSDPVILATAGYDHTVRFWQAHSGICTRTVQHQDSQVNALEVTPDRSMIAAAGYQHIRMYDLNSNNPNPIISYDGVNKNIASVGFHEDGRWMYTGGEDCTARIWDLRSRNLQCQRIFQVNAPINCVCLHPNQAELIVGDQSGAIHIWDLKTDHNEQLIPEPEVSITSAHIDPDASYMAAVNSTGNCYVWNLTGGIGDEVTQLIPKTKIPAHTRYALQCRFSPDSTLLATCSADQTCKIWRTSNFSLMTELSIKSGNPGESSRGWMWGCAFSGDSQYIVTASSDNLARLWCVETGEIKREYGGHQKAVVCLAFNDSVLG
# mTORC1 (Homo sapiens) [3] = target: T1, mTORC1 (Homo sapiens); conditions: HEK293, dose 30-1000 nM, time 30.0 min; remark: listed apart in the source
# [4] = target: Ribosomal protein S6 kinase alpha-1 (Homo sapiens) (UniProt Q15418); experiment: Inhibition of recombinant human N-terminal His6-tagged RSK1 (1 to 735 residues) expressed in baculovirus infected Sf21 cells assessed as remaining activity at 1 uM using KKLNRTLSVA as substrate incubated for 30 mins in presence of [gamma-33P]ATP by filter binding assay relative to control
# Sequence of Ribosomal protein S6 kinase alpha-1 (Homo sapiens) (Q15418 whole entry, the tested form may be a part): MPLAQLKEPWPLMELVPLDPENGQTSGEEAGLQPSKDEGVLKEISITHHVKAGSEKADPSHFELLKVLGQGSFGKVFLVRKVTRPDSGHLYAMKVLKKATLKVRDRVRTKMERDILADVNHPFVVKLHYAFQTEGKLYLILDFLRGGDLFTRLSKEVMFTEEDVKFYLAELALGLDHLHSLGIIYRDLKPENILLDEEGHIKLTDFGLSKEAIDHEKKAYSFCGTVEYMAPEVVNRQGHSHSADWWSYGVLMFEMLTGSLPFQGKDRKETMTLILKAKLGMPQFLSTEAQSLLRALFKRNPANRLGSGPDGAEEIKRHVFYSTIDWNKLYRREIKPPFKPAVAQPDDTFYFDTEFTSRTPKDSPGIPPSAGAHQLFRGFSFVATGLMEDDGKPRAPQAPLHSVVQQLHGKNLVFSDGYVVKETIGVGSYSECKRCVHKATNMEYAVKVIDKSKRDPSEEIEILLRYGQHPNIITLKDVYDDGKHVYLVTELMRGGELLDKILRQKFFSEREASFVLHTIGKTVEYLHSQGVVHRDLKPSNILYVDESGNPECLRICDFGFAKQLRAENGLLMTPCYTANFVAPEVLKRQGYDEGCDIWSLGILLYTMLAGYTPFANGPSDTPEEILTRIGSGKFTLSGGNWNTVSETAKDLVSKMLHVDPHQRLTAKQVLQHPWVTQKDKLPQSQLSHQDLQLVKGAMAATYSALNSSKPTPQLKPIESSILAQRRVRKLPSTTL
# [5] = target: Dual specificity tyrosine-phosphorylation-regulated kinase 1A (Homo sapiens) (UniProt Q13627); experiment: Inhibition of recombinant human N-terminal GST-tagged DYRK1A (1 to 502 residues) expressed in Escherichia coli assessed as remaining activity at 1 uM using KKISGRLSPIMTEQ as substrate incubated for 30 mins in presence of [gamma-33P]ATP by filter binding method relative to control
# Summary of the method: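 Run robotically for 30 min at 21 °C under linear conditions. Compound at 1 or 10 µM. Percentage activity remaining versus control without compound, triplicate mean ± S.D.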
# [6] = target: Maternal embryonic leucine zipper kinase (Homo sapiens) (UniProt Q14680); experiment: Inhibition of recombinant human N-terminal GST/C-terminal His6-tagged MELK (2 to 651 residues) expressed in Escherichia coli assessed as remaining activity at 1 uM using KKLNRTLSFAEPG as substrate incubated for 30 mins in presence of [gamma-33P]ATP by filter binding method relative to control
# Summary of the method: (§2)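 Incubation was 30 min at room temperature (21 °C) under conditions linear with time and enzyme amount. Activity is reported as percent of control lacking compound, triplicate mean ± S.D.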
# [7] = target: Mitogen-activated protein kinase 8 (Homo sapiens) (UniProt P45983); experiment: Inhibition of recombinant human His6-tagged JNK1alpha1 (1 to 384 residues) expressed in baculovirus infected Sf21 cells assessed as remaining activity at 10 uM using ATF2 as substrate incubated for 30 mins in presence of [gamma-33P]ATP by filter binding method relative to control
# Summary of the method: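 Robotic radiometric panel assay, 30 min at room temperature (21 °C), with 10 mM magnesium acetate. […] Compound at 1 or 10 µM. Residual activity expressed relative to compound-free control; triplicate average ± S.D.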
# [8] = target: Inhibitor of nuclear factor kappa-B kinase subunit epsilon (Homo sapiens) (UniProt Q14164); experiment: Inhibition of recombinant human N-terminal GST-tagged IKKepsilon (1 to 716 residues) expressed in baculovirus infected Sf21 cells assessed as remaining activity at 10 uM using MBP as substrate incubated for 30 mins in presence of [gamma-33P]ATP by filter binding method relative to control; summary of the method: as §2
# Sequence of Inhibitor of nuclear factor kappa-B kinase subunit epsilon (Homo sapiens) (Q14164 whole entry, the tested form may be a part): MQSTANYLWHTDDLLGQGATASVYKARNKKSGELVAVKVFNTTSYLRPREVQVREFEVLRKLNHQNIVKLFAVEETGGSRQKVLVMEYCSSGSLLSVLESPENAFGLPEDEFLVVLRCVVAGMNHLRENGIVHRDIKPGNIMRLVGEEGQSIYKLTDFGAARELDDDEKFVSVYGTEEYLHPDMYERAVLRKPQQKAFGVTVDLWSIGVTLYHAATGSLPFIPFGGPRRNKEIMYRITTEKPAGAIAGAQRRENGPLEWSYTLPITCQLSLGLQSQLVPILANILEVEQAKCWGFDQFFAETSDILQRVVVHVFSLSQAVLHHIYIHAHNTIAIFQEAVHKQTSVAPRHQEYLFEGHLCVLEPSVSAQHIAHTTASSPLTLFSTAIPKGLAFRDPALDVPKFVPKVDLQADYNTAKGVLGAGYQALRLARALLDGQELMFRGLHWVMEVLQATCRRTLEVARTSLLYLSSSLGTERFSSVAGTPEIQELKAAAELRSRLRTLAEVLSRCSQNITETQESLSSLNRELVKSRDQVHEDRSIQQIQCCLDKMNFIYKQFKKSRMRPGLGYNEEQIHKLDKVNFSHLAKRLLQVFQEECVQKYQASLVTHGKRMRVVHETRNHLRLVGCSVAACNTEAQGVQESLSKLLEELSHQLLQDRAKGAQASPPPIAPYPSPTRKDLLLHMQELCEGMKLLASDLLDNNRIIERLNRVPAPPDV
# [9] = target: Myosin light chain kinase (Homo sapiens) (UniProt Q32MK0); experiment: Inhibition of MLCK (unknown origin) assessed as remaining activity at 1 uM relative to control
# Summary of the method: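 Profiling-centre panel assay performed robotically at 21 °C for 30 min, linear with time and enzyme. […] Values are percent of compound-free control activity, the mean of triplicates ± S.D.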
# [10] = target: Ribosomal protein S6 kinase alpha-3 (Homo sapiens) (UniProt P51812); experiment: Inhibition of recombinant human N-terminal His6-tagged RSK2 (2 to 740 residues) expressed in baculovirus infected Sf21 cells assessed as remaining activity at 10 uM using KKLNRTLSVA as substrate incubated for 30 mins in presence of [gamma-33P]ATP by filter binding method relative to control
# Summary of the method: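 Assays ran 30 min at 21 °C, robotically and in the linear range. Remaining activity is given relative to incubations lacking compound, as the average of triplicate determinations ± S.D.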
# [11] = target: Mitogen-activated protein kinase 13 (Homo sapiens) (UniProt O15264); experiment: Inhibition of recombinant human GST-tagged P38delta (1 to 365 residues) expressed in Escherichia coli assessed as remaining activity at 1 uM using MBP as substrate incubated for 30 mins in presence of [gamma-33P]ATP by filter binding method relative to control
# Sequence of Mitogen-activated protein kinase 13 (Homo sapiens) (O15264 whole entry, the tested form may be a part): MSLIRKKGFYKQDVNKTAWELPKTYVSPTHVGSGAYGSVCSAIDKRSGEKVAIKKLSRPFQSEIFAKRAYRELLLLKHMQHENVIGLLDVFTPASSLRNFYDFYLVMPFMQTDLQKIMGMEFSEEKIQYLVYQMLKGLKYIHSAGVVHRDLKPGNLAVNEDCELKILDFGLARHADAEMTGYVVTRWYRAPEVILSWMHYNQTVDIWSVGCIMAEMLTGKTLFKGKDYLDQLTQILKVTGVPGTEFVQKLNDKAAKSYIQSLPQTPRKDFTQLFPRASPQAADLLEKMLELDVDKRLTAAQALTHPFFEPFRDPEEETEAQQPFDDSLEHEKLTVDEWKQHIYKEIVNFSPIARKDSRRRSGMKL
# Summary of the method: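 Kinase panel run robotically at 21 °C for 30 min, linear in time and enzyme. […] Compound tested at 1 or 10 µM. Activity given as percentage of incubations without compound, mean of triplicates ± S.D.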
# [12] = target: Mitogen-activated protein kinase 12 (Homo sapiens) (UniProt P53778); experiment: Inhibition of recombinant human N-terminal GST-tagged P38gamma (1 to 367 residues) expressed in Escherichia coli assessed as remaining activity at 1 uM using MBP as substrate incubated for 30 mins in presence of [gamma-33P]ATP by filter binding method relative to control; summary of the method: as §1
# [13] = target: Sphingosine kinase 1 (Homo sapiens) (UniProt Q9NYA1); experiment: Inhibition of SPHK1 (unknown origin) assessed as remaining activity at 10 uM using sphingosine as substrate incubated for 30 mins in presence of ATP relative to control
# Sequence of Sphingosine kinase 1 (Homo sapiens) (Q9NYA1 whole entry): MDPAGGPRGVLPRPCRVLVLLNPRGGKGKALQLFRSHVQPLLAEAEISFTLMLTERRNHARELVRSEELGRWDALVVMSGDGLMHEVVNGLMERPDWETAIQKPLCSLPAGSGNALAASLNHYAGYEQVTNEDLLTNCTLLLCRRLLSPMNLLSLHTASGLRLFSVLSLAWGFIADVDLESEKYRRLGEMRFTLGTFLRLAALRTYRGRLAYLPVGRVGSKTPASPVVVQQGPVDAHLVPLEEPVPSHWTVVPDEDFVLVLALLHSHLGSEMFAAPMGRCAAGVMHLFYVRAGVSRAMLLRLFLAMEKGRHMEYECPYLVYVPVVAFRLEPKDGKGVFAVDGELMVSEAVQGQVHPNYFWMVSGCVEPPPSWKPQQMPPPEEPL
# Summary of the method: (§3)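 SPHK1 assayed with 10 μM sphingosine, 10 μM ATP in 50 mM Tris/HCl pH 7.5, 150 mM NaCl, 5 mM MgCl2, 1 mM EGTA, 1 mM DTT, 30 min at room temperature. ATP remaining read by Kinase-Glo Plus luminescence after 10 min. Activity as % of control, triplicate.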
# [14] = target: MAP kinase-interacting serine/threonine-protein kinase 1 (Homo sapiens) (UniProt Q9BUB5); experiment: Inhibition of recombinant human N-terminal GST-tagged C-terminal His6-tagged MNK1 (2 to 424 residues) expressed in Escherichia coli assessed as remaining activity at 10 uM using eIF4E as substrate incubated for 30 mins in presence of [gamma-33P]ATP by filter binding method relative to control
# [15] = target: Mitogen-activated protein kinase; ERK1/ERK2 (Homo sapiens) (UniProt P27361+P28482); experiment: Inhibition of ERK1/2 in serum starved/PMA-stimulated HEK293 cells assessed as reduction in RSK phosphorylation at S380 residues at 1 uM incubated for 30 mins by immunoblot analysis; assay type: cell-based
# mTORC1 (Homo sapiens) [16] = target: T1, mTORC1 (Homo sapiens); conditions: HEK293, dose 30-1000 nM, time 30.0 min; remark: listed apart in the source
# [17] = target: Sphingosine kinase 1 (Homo sapiens) (UniProt Q9NYA1); experiment: Inhibition of SPHK1 (unknown origin) assessed as remaining activity at 1 uM using sphingosine as substrate incubated for 30 mins in presence of ATP relative to control; summary of the method: as §3
smiles,measurement,setting,value
COc1ccc(-c2ccc3c(N4CCOCC4)nc(N4C[C@@H](C)O[C@@H](C)C4)nc3n2)cc1CO [Ku-0063794],Activity,[1],89%
same,inhibition,mTORC1 (Homo sapiens) [2],Dose-Dependent Effect
same,inhibition,mTORC1 (Homo sapiens) [3],Dose-Dependent Effect
same,Activity,[4],100%
same,Activity,[5],94%
same,Activity,[6],91%
same,Activity,[7],93%
same,Activity,[8],100%
same,Activity,[9],82%
same,Activity,[10],104%
same,Activity,[11],72%
same,Activity,[12],89%
same,Activity,[13],99%
same,Activity,[14],75%
same,inhibition,[15],inactive
same,inhibition,mTORC1 (Homo sapiens) [16],Dose-Dependent Effect
same,Activity,[17],108%
